Data published in ChEMBL document CHEMBL1123985, “Oral absorption of cephalosporin antibiotics. 1. Synthesis, biological properties, and oral bioavailability of 7-(arylacetamido)-3-chloro cephalosporins in animals” (J Med Chem, 1988).
In brackets after ≈: the same amount, converted by molar mass.

Tests used:
[1] = Mean plasma levels in rats 1 hr after iv administration of 100 mg/kg of probenecid 5 min prior to test compound; format: ADME, organism-based; design: dose 100 mg/kg, route intravenous; conditions: rat, read-out: Plasma level
How it was run: (§1)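 Rats, jugular vein cannulated (two per group), test compound iv 20 mg/kg; probenecid 100 mg/kg iv 5 min before in treated groups. Heparinized plasma sampled at 5, 20, 40 min and 1, 2, 3 h, assayed microbiologically (B. subtilis agar well). AUC 0-3 h in μg min/mL; half-life in min.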

[2] = test system: Streptococcus pyogenes; test: Minimum inhibitory concentration against C203 strain of Streptococcus pyogenes
[3] = test system: Canis familiaris; test: Area under plasma concentration vs time curve observed in female mongrel dogs after, iv administration of single 15 mg/kg dose; format: ADME, organism-based, Canis lupus familiaris; design: dose 15 mg/kg, route intravenous; conditions: dog, in vivo
How it was run: (§2)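 Six female mongrel dogs (14-23 kg) fasted overnight, bladder catheterized; single 15 mg/kg solution doses by stomach tube (in water, total 500 mL) or cephalic vein (saline or pH 6.0 NaCl/phosphate/acetate buffer). Plasma sampled at intervals; activity by disk-plate agar diffusion against E. coli MB 3804, standards in dog serum or buffer. AUC μg min/mL, mean ± SEM; BA from iv vs po AUC and urinary recovery.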

[4] = Percent of urinary recovery in rats after, sc administration of single 20 mg/kg dose in solution (N,range); format: ADME, organism-based; design: dose 20 mg/kg, route subcutaneous; conditions: rat, urine, read-out: Recovery
How it was run: (§3)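 Male Wistar rats (200-300 g), jugular-cannulated, upper GI emptied by light cycle; 20 mg/kg in saline (6 mg/mL) sc or orally. Urine collected in wire-bottom cages, assayed by B. subtilis agar well method. Mean ± SD recovery with N and range; bioavailability = oral over mean sc recovery.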

[5] = test system: Staphylococcus aureus; test: Minimum inhibitory concentration against 3055 strain of Staphylococcus aureus
[6] = Area under plasma concentration vs time curve observed in rats for 0-3 h; format: ADME; design: time < 3 hr; conditions: rat; how it was run: as §1
[7] = Oral bioavailability in Rhesus monkey; format: ADME, organism-based, Macaca mulatta; conditions: in vivo
How it was run: (§4)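 Rhesus monkeys, adult males, six animals per compound, each given drug orally and iv; fasted overnight. Single 30 mg/kg solution doses, by nasogastric tube (in water) or saphenous vein (in isotonic lactated Ringer). Plasma sampled at intervals, frozen at -70 °C, antibacterial activity by microbiological assay. AUC in μg min/mL; oral bioavailability from oral vs iv AUC.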

[8] = test system: Staphylococcus aureus; test: Minimum inhibitory concentration against S13E strain of Staphylococcus aureus; format: functional
[9] = test system: Escherichia coli; test: Minimum inhibitory concentration against EC14 strain Escherichia coli; format: functional
[10] = test system: Mus musculus; test: Efficacy against mouse infected ip with 3055 strain of Staphylococcus aureus, administered sc to 19-21-g random sex ICR mice at 1 hr and 5 hr; format: functional
How it was run: (§5)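 ICR mice, random sex, 19-21 g, challenged ip with 50-500 LC50 from a frozen organism pool; compound given sc or po at 1 and 5 h after challenge, five 2-fold dose levels, eight mice per level; ED50 derived.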

[11] = test system: Staphylococcus epidermidis; test: Minimum inhibitory concentration against 222 strain of Staphylococcus epidermidis; format: functional
[12] = Area under plasma concentration vs time curve observed in Rhesus monkeys after, iv administration of single 30 mg/kg dose; format: ADME, organism-based, Macaca mulatta; design: dose 30 mg/kg, route intravenous; conditions: rhesus monkey; how it was run: as §4
[13] = Half-life of the compound; format: ADME; how it was run: as §1
[14] = Bioavailability in rat; format: ADME, organism-based; conditions: in vivo; how it was run: as §3
[15] = test system: Klebsiella aerogenes; test: Minimum inhibitory concentration against EB17 strain of Enterobacter aerogenes; format: functional
[16] = test system: Salmonella; test: Minimum inhibitory concentration against X514 strain of Salmonella; format: functional
[17] = test system: Staphylococcus aureus; test: Minimum inhibitory concentration against X1.1 strain of Staphylococcus aureus; format: functional
[18] = Percent of urinary recovery in rats after, oral administration of single 20 mg/kg dose in solution (N,range); format: ADME, organism-based; design: dose 20 mg/kg, route oral; conditions: rat, urine, read-out: Recovery; how it was run: as §3
[19] = test system: Mus musculus; test: Efficacy against mouse infected ip with 3055 strain of Staphylococcus aureus, administered po to 19-21-g random sex ICR mice at 1 hr and 5 hr; format: functional; how it was run: as §5
[20] = test system: Canis familiaris; test: Area under plasma concentration vs time curve observed in female mongrel dogs after, oral administration of single 15 mg/kg dose; format: ADME, organism-based, Canis lupus familiaris; design: dose 15 mg/kg, route oral; conditions: dog, in vivo; how it was run: as §2
[21] = test system: Streptococcus pneumoniae; test: Minimum inhibitory concentration against Park strain of Streptococcus pneumoniae; format: functional
[22] = Mean plasma levels in rats 2 hr after iv administration of 100 mg/kg of probenecid 5 min prior to test compound; format: ADME, organism-based; design: dose 100 mg/kg, route intravenous; conditions: rat, read-out: Plasma level; how it was run: as §1
[23] = Mean plasma levels in rats 40 min after iv administration of 100 mg/kg of probenecid 5 min prior to test compound; format: ADME, organism-based; design: dose 100 mg/kg, route intravenous; conditions: rat, read-out: Plasma level; how it was run: as §1
[24] = Mean plasma levels in rats 20 min after iv administration of 100 mg/kg of probenecid 5 min prior to test compound; format: ADME, organism-based; design: dose 100 mg/kg, route intravenous; conditions: rat, read-out: Plasma level; how it was run: as §1
[25] = test system: Mus musculus; test: Efficacy against mouse infected ip with C203 strain of Streptococcus pyogenes, administered po to 19-21-g random sex ICR mice at 1 hr and 5 hr; format: functional; how it was run: as §5
[26] = test system: Staphylococcus aureus; test: Minimum inhibitory concentration against V41 strain of Staphylococcus aureus; format: functional
[27] = dose in urine (24-h urine excretion) in female mongrel dogs after, iv administration of single 15 mg/kg dose; format: ADME, organism-based, Canis lupus familiaris; design: dose 15 mg/kg, route intravenous; conditions: dog
How it was run: (§6)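 Female mongrel dogs (n=6), bladder catheter; urine collected at intervals after single 15 mg/kg iv or oral solution dose, frozen; antibiotic activity by disk-plate agar diffusion against E. coli MB 3804 with standards in pH 6.0 buffer; percent of dose recovered in urine.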

[28] = Minimum inhibitory concentration against res 76 strain of Haemophilus influenzae; format: functional
[29] = test system: Klebsiella pneumoniae; test: Minimum inhibitory concentration against X68 strain of Klebsiella pneumoniae; format: functional
[30] = test system: Streptococcus pneumoniae; test: Minimum inhibitory concentration against park strain of Streptococcus pneumoniae
[31] = Oral bioavailability in mouse; format: ADME, organism-based; conditions: in vivo
How it was run: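 Male Cox mice given water and liquid diet overnight; 20 mg/kg in saline (2 mg/mL) sc or orally; urine from collection cages plus bladder contents over 2 h; activity by agar well assay with Bacillus subtilis ATCC 6633. Bioavailability from percent dose excreted in urine after oral vs parenteral dosing.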

[32] = dose in urine (24-h urine excretion) in female mongrel dogs after, oral administration of single 15 mg/kg dose; format: ADME, organism-based, Canis lupus familiaris; design: dose 15 mg/kg, route oral; conditions: dog; how it was run: as §6
[33] = Mean plasma levels in rats at a time 5 min after iv administration of 100 mg/kg of probenecid 5 min prior to test compound; format: ADME, organism-based; design: dose 100 mg/kg, route intravenous; conditions: rat, read-out: Plasma level; how it was run: as §1
[34] = test system: Mus musculus; test: Efficacy against mouse infected ip with park strain of Streptococcus pneumoniae administered po to 19-21-g random sex ICR mice at 1 hr and 5 hr; format: functional; how it was run: as §5
[35] = test system: Staphylococcus epidermidis; test: Minimum inhibitory concentration against Epil strain of Staphylococcus epidermidis; format: functional
[36] = Mean plasma levels in rats 3h after intravenous administration of 20 mg/kg of compound; format: ADME, organism-based; design: dose 20 mg/kg, route intravenous; conditions: rat, read-out: Plasma level; how it was run: as §1
[37] = test system: Mus musculus; test: Efficacy against mouse infected ip with park strain of Streptococcus pneumoniae administered sc to 19-21-g random sex ICR mice at 1 hr and 5 hr; format: functional; how it was run: as §5
[38] = test system: Streptococcus pyogenes; test: Minimum inhibitory concentration against Streptococcus pyogenes C203; format: functional
[39] = Minimum inhibitory concentration against sens CL strain of Haemophilus influenzae; format: functional
[40] = Area under plasma concentration vs time curve observed in Rhesus monkeys after oral administration of single 30 mg/kg dose; format: ADME, organism-based, Macaca mulatta; design: dose 30 mg/kg, route oral; conditions: rhesus monkey; how it was run: as §4
[41] = Minimum inhibitory concentration against N9 strain of Shigella sonnei; format: functional
[42] = in vivo; conditions: rat
[43] = test system: Mus musculus; test: Efficacy against mouse infected ip with C203 strain of Streptococcus pyogenes, administered sc to 19-21-g random sex ICR mice at 1 hr and 5 hr; format: functional; how it was run: as §5

Work on `CC1(C)S[C@@H]2[C@H](NC(=O)COc3ccccc3)C(=O)N2[C@H]1C(=O)O` [PENICILLIN V] yielded a concentration at 1 h [1] of 6.8 µg/mL, an MIC [2] of 0.06 mg/L (≈ 0.171 µM) and an AUC [3] of 25.3 µg·h/mL. It also gave a dose excreted [4] of 22.5%, an MIC [5] of 0.04 mg/L (≈ 0.114 µM) and an AUC at 3 h [6] of 32 µg·h/mL. The bioavailability [7] was 5.5%, the MIC [8] was 16 mg/L (≈ 45.7 µM) and the MIC [9] was over 128 mg/L. The ED50 [10] was 0.04 mg/kg, the MIC [11] was 0.06 mg/L (≈ 0.171 µM) and the AUC [12] was 43 µg·h/mL. The half-life [13] was 19.4 min, the bioavailability [14] was 11.6% and the MIC [15] was over 128 mg/L. For the same compound, the MIC [16] was over 128 mg/L, the MIC [17] was 0.06 mg/L (≈ 0.171 µM) and the dose excreted [18] was 2.6%. For the same compound, the ED50 [19] was 0.5 mg/kg, the AUC [20] was 3 µg·h/mL and the MIC [21] was 16 mg/L (≈ 45.7 µM). For the same compound, the concentration at 2 h [22] was 0.8 µg/mL, the concentration at 40 min [23] was 14.1 µg/mL and the concentration at 20 min [24] was 30.4 µg/mL. It also gave an ED50 [25] of 0.62 mg/kg, an MIC [26] of 32 mg/L (≈ 91.3 µM) and a dose excreted [27] of 32%. The MIC [28] was over 128 mg/L, the MIC [29] was over 128 mg/L and the MIC [30] was 0.02 mg/L (≈ 0.0571 µM). It also gave a bioavailability [31] of 29%, a dose excreted [32] of 4.9% and a concentration at 5 min [33] of 59 µg/mL. The ED50 [34] was 2.8 mg/kg, the MIC [35] was 0.125 mg/L (≈ 0.357 µM) and the concentration at 3 h [36] was under 0.3 µg/mL. It also gave an ED50 [37] of 2.1 mg/kg, an MIC [38] of 0.06 mg/L (≈ 0.171 µM) and an MIC [39] of 64 mg/L (≈ 183 µM). The AUC [40] was 2.33 µg·h/mL, the MIC [41] was over 128 mg/L and the bioavailability [42] was 34%. For the same compound, the ED50 [43] was 0.16 mg/kg.
